The results in this text go back to ChEMBL document CHEMBL1146352, “Synthesis of furopyrazole analogs of 1-benzyl-3-(5-hydroxymethyl-2-furyl)indazole (YC-1) as novel anti-leukemia agents” (2007).

For assay [1], the system named is HL-60. Description: Induction of HL60 cell differentiation assessed as nitroblue tetrazolium reduction activity at 26 uM after 72 hrs. The assay is classed as functional, Homo sapiens. The arrangement: scale not given: the % may be the effect or the level left. The method, boiled down: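 Cells treated 72 h (ATRA co-treatment at 1 µM where stated) were suspended in HBSS at 1 × 10⁶ cells/mL. Mixed with an equal volume of HBSS stock containing 1 mg/ml NBT and 5 µg/mL TPA, then held 30 min at 37 °C. Cells with formazan deposits were counted microscopically, at least 200 cells. Three experiments, each in duplicate.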

Assay [2] has as its system HT60. Description: Induction of apoptosis in […] cells at 26 uM after 48 hrs. The assay is classed as functional, cell-based. As to conditions: Homo sapiens. The method, boiled down: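 HL-60 cells were cultured 72 h or 48 h with compound, with 0.1% (v/v) DMSO as the control. Nuclei were stained with DAPI and examined microscopically (400×) for nuclear shrinkage and chromatin condensation.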

Assay [3] has as its system HL-60 (Homo sapiens). In words: Induction of apoptosis in HL-60 cells after 72 hrs.
Assay [4] relates to HL-60. In words: Cytotoxicity against HL60 cells by Propidium iodide exclusion assay. The assay is classed as functional. As to conditions: Homo sapiens, read-out: ED50 (the source's name). The method, boiled down: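 HL-60 cells seeded at 2.5 × 10⁵ cells/mL and treated at a range of concentrations for 24, 48 and 72 h at 37 °C. Viable cells were scored by propidium iodide exclusion on flow cytometry. Viability is given as the ratio of treated to control cells. ED50 derived; three independent experiments, mean ± SD.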

Molecules are shown by their SMILES. Active and inactive are the calls of the source. No cut-off for these calls is given here.

With `OCc1ccc(-c2nn(Cc3ccccc3)c3ccccc23)o1`, the Activity in assay [1] was 3.56%. For the same compound, the AD50 result in assay [2] is “Active”. Besides, in assay [3], the outcome was inactive.
`Cc1cc2c(o1)c(-c1ccc(CO)cc1)nn2-c1ccccc1`: the EC50 in assay [4] is greater than 20 µM.
The same measure, in the same setting: under `Cc1cc2c(o1)c(-c1ccc(C(=O)O)cc1)nn2Cc1ccccc1` stands greater than 20 µM.
Same read-out and setting: the result for `Cc1cc2c(o1)c(-c1ccc(C(=O)O)cc1)nn2-c1ccccc1` reads greater than 20 µM.
